Consider four molecules from ChEMBL document CHEMBL1144723, “Antiproliferative limonoids of a Malleastrum sp. from the Madagascar rainforest” (J Nat Prod, 2008).

Format in all cases: functional, cell-based
One test has as its system A2780. As to the kind of experiment: Antiproliferative activity against human A2780 cells after 96 hrs by CellTiter-Glo luminescent cell viability assay. The conditions noted are these: A2780, 96 h. On the technique in general: Cellular ATP, detected with luciferase, serves as a proxy for viable cell number.
Another test has as its system MDA-MB-435. Kind of test: Antiproliferative activity against human MDA-MB-435 cells after 96 hrs by CellTiter-Glo luminescent cell viability assay. The conditions noted are these: MDA-MB-435, 96 h. An outline of the steps:
(§1)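 Cells were cultured with compound present continuously at 0.3–10000 nM, or without compound, for 96 h. Growth was read by ATP luminescence (CellTiter-Glo). IC50 is the concentration giving 50% growth inhibition versus untreated cells. Vinblastine served as the positive control. Two separate replicate experiments were run.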

The next test deals with HT-29. As to the kind of experiment: Antiproliferative activity against human HT29 cells after 96 hrs by CellTiter-Glo luminescent cell viability assay. The conditions noted are these: HT-29, 96 h. An outline of the steps:
as §1

A short description of test [1]: Antiproliferative activity against human HS22T1 cells after 96 hrs by CellTiter-Glo luminescent cell viability assay. The conditions noted are these: HS22T1, 96 h. A digest of the protocol:
as §1

Another test concerns U-937. Kind of test: Antiproliferative activity against human U937 cells after 96 hrs by CellTiter-Glo luminescent cell viability assay. The conditions noted are these: U-937, 96 h. A digest of the protocol:
as §1

Take `CC[C@H](C)C(=O)O[C@H]1[C@H](O)[C@@H]2[C@@]3(C)C=CC(=O)[C@]4(C)CO[C@](OC(C)=O)(C(=O)[C@@]2(C)[C@@]25O[C@@H]2C[C@@H](c2ccoc2)[C@]15C)[C@H]34` [MALLEASTRONE B]: the IC50 in the test with A2780 was found to be 630 nM; with MDA-MB-435 it was 340 nM; in the test on HT-29 it was 220 nM; in test [1] it was 230 nM; in the test on U-937 it was 190 nM.

`CC(=O)O[C@]12OC[C@@]3(C)C(=O)C[C@@H](O)[C@@](C)([C@@H]13)[C@H]1[C@@H](O)[C@H](OC(=O)C(C)C)[C@@]3(C)[C@H](c4ccoc4)C[C@H]4O[C@]43[C@]1(C)C2=O` [MALLEASTRONE C] had a half-maximal inhibitory concentration (IC50) in the test with A2780 of 18000 nM.

On to `CC[C@]1(O)C[C@@H]2CN(CCc3c([nH]c4ccccc34)[C@@](C(=O)OC)(c3cc4c(cc3OC)N(C)[C@H]3[C@@](O)(C(=O)OC)[C@H](OC(C)=O)[C@]5(CC)C=CCN6CC[C@]43[C@@H]65)C2)C1` [VINBLASTINE], for which the half-inhibitory concentration (IC50) in the test on MDA-MB-435 came to 0.27 nM; with HT-29, 0.53 nM; in test [1], 1.38 nM; in the test on U-937, 0.49 nM.

With `CC(=O)O[C@]12OC[C@@]3(C)C(=O)C=C[C@@](C)([C@@H]13)[C@H]1[C@@H](O)[C@H](OC(=O)C(C)C)[C@@]3(C)[C@H](c4ccoc4)C[C@H]4O[C@]43[C@]1(C)C2=O` [MALLEASTRONE A], the half-inhibitory concentration (IC50) came to 490 nM in the test on A2780; 410 nM in the test on MDA-MB-435; 240 nM with HT-29; 240 nM in test [1]; 200 nM in the test with U-937.

What is called IC50 is the point on the concentration scale where inhibition reaches its midpoint. A higher IC50 goes with weaker potency.
